This note sets out measurements from ChEMBL document CHEMBL3994597, “Resin Glycosides from Ipomoea alba Seeds as Potential Chemosensitizers in Breast Carcinoma Cells” (J Nat Prod, 2016).

Structures are written as SMILES.

Assay [1] has as its system MCF7. Put plainly: Cytotoxicity against multidrug resistant human MCF7 cells cultured in vinblastine containing medium assessed as growth inhibition after 72 hrs by SRB assay. It counts as functional, cell-based. The settings on record: MCF7, 72 h. In short, it runs like this:
(§1)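 Cells in log phase, grown in RPMI 1640 with 10% FBS at 37 °C, 5% CO2, humidified, were exposed in triplicate to test samples at 0.2−25 μg/mL for 72 h. Growth was read by sulforhodamine B staining. IC50 is the concentration giving 50% growth inhibition relative to untreated control, taken from a semilog plot of concentration (μg/mL) against % inhibition. Vinblastine served as positive control.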
For orientation: The SRB assay estimates cell density from bound dye.

In assay [2] the test system is MCF7. Put plainly: Cytotoxicity against multidrug resistant human MCF7 cells cultured in vinblastine free medium assessed as growth inhibition after 72 hrs by SRB assay. The format is functional, cell-based. The settings on record: MCF7, 72 h. In short, it runs like this:
as §1

Assay [3] deals with MCF7. Put plainly: Cytotoxicity against vinblastine-sensitive human MCF7 cells assessed as growth inhibition after 72 hrs by SRB assay. The settings on record: MCF7, 72 h. It counts as functional, cell-based. In short, it runs like this:
as §1

For assay [4], the species on record is Homo sapiens. Kind of assay: Inhibition of multidrug resistance efflux pump in multidrug resistant human MCF7 cells cultured in vinblastine free medium assessed as potentiation of vinblastine-induced cytotoxicity by measuring fold reduction in vinblastine IC50 at 25 ug/ml after 72 hrs by SRB assay relative to vinblastine alone. In short, it runs like this: (§2)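 MCF-7/Vin− cells were a stock of the resistant line maintained in vinblastine-free medium.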

The species named for assay [5] is Homo sapiens. Put plainly: Inhibition of multidrug resistance efflux pump in multidrug resistant human MCF7 cells cultured in vinblastine containing medium assessed as potentiation of vinblastine-induced cytotoxicity by measuring fold reduction in vinblastine IC50 at 25 ug/ml after 72 hrs by SRB assay relative to vinblastine alone. The procedure, abridged: (§3)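 MCF-7/Vin+ resistant cells were kept in medium containing 0.192 μg/mL vinblastine to hold resistance.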

Assay [6] relates to HeLa. Put plainly: Cytotoxicity against human HeLa cells assessed as growth inhibition after 72 hrs by SRB assay. It counts as functional, cell-based. The procedure, abridged: as §1
Assay [7] relates to HCT-116. Put plainly: Cytotoxicity against human HCT116 cells assessed as growth inhibition after 72 hrs by SRB assay. The format is functional, cell-based. To be noted: HCT-116, 72 h. In short, it runs like this:
as §1

Assay [8] relates to MCF7. Put plainly: Potentiation of vinblastine-induced cytotoxicity against vinblastine-sensitive human MCF7 cells assessed as fold reduction in vinblastine IC50 at 25 ug/ml after 72 hrs by SRB assay relative to vinblastine alone. The format is functional. In short, it runs like this: (§4)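 Modulation assay in sensitive MCF-7 or resistant MCF-7/Vin cells. Cells received vinblastine at 0.00064−10 μg/mL, alone or with glycolipid at 25 or 5 μg/mL, for 72 h. Read-out was SRB, and vinblastine IC50 was derived as in the cytotoxicity assay. Reversal fold = IC50 of vinblastine alone / IC50 with glycolipid. Reserpine at 5 μg/mL served as positive control. Values are mean ± SD of three independent experiments.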

Assay [9] relates to HCT-15. Kind of assay: Cytotoxicity against human HCT15 cells assessed as growth inhibition after 72 hrs by SRB assay. It counts as functional, cell-based. To be noted: HCT-15, 72 h. The procedure, abridged:
as §1

The test system of assay [10] is MDA-MB-231. Put plainly: Cytotoxicity against human MDA-MB-231 cells assessed as growth inhibition after 72 hrs by SRB assay. The format is functional, cell-based. To be noted: MDA-MB-231, 72 h. In short, it runs like this:
as §1

Assay [11] is filed under the species Homo sapiens. Put plainly: Inhibition of multidrug resistance efflux pump in multidrug resistant human MCF7 cells cultured in vinblastine free medium assessed as potentiation of vinblastine-induced cytotoxicity by measuring fold reduction in vinblastine IC50 at 5 ug/ml after 72 hrs by SRB assay relative to vinblastine alone. The procedure, abridged:
as §2

The species entered for assay [12] is Homo sapiens. Kind of assay: Inhibition of multidrug resistance efflux pump in multidrug resistant human MCF7 cells cultured in vinblastine containing medium assessed as potentiation of vinblastine-induced cytotoxicity by measuring fold reduction in vinblastine IC50 at 5 ug/ml after 72 hrs by SRB assay relative to vinblastine alone. The procedure, abridged:
as §3

The subject of assay [13] is MCF7. Put plainly: Potentiation of vinblastine-induced cytotoxicity against vinblastine-sensitive human MCF7 cells assessed as fold reduction in vinblastine IC50 at 5 ug/ml after 72 hrs by SRB assay relative to vinblastine alone. It counts as functional. In short, it runs like this: as §4

Usually IC50 stands for the concentration that gives 50% inhibition. `Cc1c2ccncc2c(C)c2c1[nH]c1ccccc12` [ELLIPTECINE]: the IC50 in assay [1] was 2 µM; in assay [2], 1.6 µM.

For `C/C=C(\C)C(=O)O[C@H]1[C@H](O[C@H]2[C@@H]3O[C@H]4[C@H](O[C@@H](CCC)CCCCCCCCCC(=O)O[C@H]5[C@H](O[C@H]6[C@H](OC[C@@H](O3)[C@@H](O)[C@@H]2O)O[C@H](C)[C@@H](O)[C@@H]6O)O[C@@H](C)[C@H](O)[C@H]5O)O[C@H](C)[C@@H](O)[C@@H]4O)O[C@@H](C)[C@H](O)[C@H]1O`, the IC50 in assay [1], in assay [3], in assay [6], in [7], in assay [9] and in assay [10] was above 20 µM in each case. Moreover, in assay [2], the IC50 is above 20 µM. In addition, the fold change (FC) in assay [4] turned out to be 1700; in [5], 3; in assay [8] it was 4.

As for `C/C=C(\C)C(=O)O[C@@H]1[C@H](O)[C@@H](O)[C@H](O[C@@H]2[C@@H](O)[C@@H](OC(=O)/C(C)=C/C)[C@H](O[C@H]3[C@@H]4O[C@H]5[C@H](O[C@@H](CCC)CCCCCCCCCC(=O)O[C@H]3[C@H](O)[C@@H](CO)O4)O[C@H](C)[C@@H](O)[C@@H]5O)O[C@H]2C)O[C@@H]1C`, the half-inhibitory concentration (IC50) in assay [1] was above 20 µM; in assay [3], 15.1 µM; in assay [6] it was 17.4 µM; in assay [7] it was 15.1 µM; in assay [9], 14.3 µM; in assay [10], above 20 µM. In [2], the IC50 was above 20 µM. Besides, the fold change (FC) in [4] was 5; in assay [5], above 2520; in [8], above 87.

As for `CC[C@@]1(O)C(=O)OCc2c1cc1n(c2=O)Cc2cc3ccccc3nc2-1` [CAMPTOTHECIN], the IC50 in assay [1], in assay [3] and in assay [2] was below 0.0018 µM each time.

For `COC(=O)[C@H]1[C@H]2C[C@@H]3c4[nH]c5cc(OC)ccc5c4CCN3C[C@H]2C[C@@H](OC(=O)c2cc(OC)c(OC)c(OC)c2)[C@@H]1OC` [RESERPINE], the fold change (FC) in [11] was 20; in [12], 3; in assay [13], 11.

On to `CC[C@]1(O)C[C@@H]2CN(CCc3c([nH]c4ccccc34)[C@@](C(=O)OC)(c3cc4c(cc3OC)N(C)[C@H]3[C@@](O)(C(=O)OC)[C@H](OC(C)=O)[C@]5(CC)C=CCN6CC[C@]43[C@@H]65)C2)C1` [VINBLASTINE], for which the IC50 turned out to be 1.3 µM in assay [1]; 0.06 µM in assay [3]; 0.002 µM in assay [6]; 0.05 µM in [7]; 0.06 µM in assay [9]; 0.01 µM in assay [10]. In addition, in [2], the IC50 came to 1.1 µM.

Regarding `CCC[C@H]1CCCCCCCCCC(=O)O[C@H]2[C@H](O[C@H]3[C@H](O)[C@@H](C)O[C@@H](O[C@H]4[C@H](O1)O[C@H](C)[C@@H](O)[C@@H]4O)[C@@H]3O[C@@H]1O[C@@H](C)[C@H](OC(C)=O)[C@@H](O)[C@H]1O)O[C@H](C)[C@@H](O)[C@@H]2OC(=O)[C@H](C)[C@@H](C)O`, the IC50 in assay [1], in assay [3], in assay [6], in assay [7], in assay [9] and in assay [10] was above 20 µM throughout. Also, the IC50 in assay [2] was above 20 µM. For the same compound, the fold change (FC) was 322 in assay [4], 201 in [5] and 34 in [8].

As for `COc1cc2c(c(OC)c1OC)-c1ccc(OC)c(=O)cc1[C@@H](NC(C)=O)CC2` [COLCHICINE], the IC50 is 2.8 µM in assay [1], 0.05 µM in assay [3] and 2.8 µM in assay [2].

Consider `C/C=C(\C)C(=O)O[C@@H]1[C@H](O)[C@@H](O)[C@H](O[C@@H]2[C@@H](O)[C@@H](OC(=O)/C(C)=C/C)[C@H](O[C@H]3[C@@H]4O[C@H]5[C@H](O[C@@H](CCCCC)CCCCCCCCCC(=O)O[C@H]3[C@H](O)[C@@H](CO)O4)O[C@H](C)[C@@H](O)[C@@H]5O)O[C@H]2C)O[C@@H]1C`, for which the half-inhibitory concentration (IC50) amounted to 17 µM in [1]; 8 µM in assay [3]; 9.6 µM in assay [6]; 15.9 µM in assay [7]; 9.8 µM in assay [9]; 11.6 µM in assay [10]. The IC50 in assay [2] stood at 16.3 µM. Moreover, the fold change (FC) in assay [4] was above 1980; in [5], above 2520; in [8], above 87.

For the compound `CCC[C@H]1CCCCCCCCCC(=O)O[C@H]2[C@H](OC[C@H]3O[C@@H](O[C@H]4[C@H](O1)O[C@H](C)[C@@H](O)[C@@H]4O)[C@H](O[C@@H]1O[C@@H](C)[C@H](OC(C)=O)[C@@H](O)[C@H]1O)[C@@H](O)[C@@H]3O)O[C@H](C)[C@@H](O)[C@@H]2OC(=O)[C@H](C)[C@@H](C)O`, the IC50 in assay [1], in [3], in assay [6], in [7], in assay [9] and in assay [10] was above 20 µM in each case. Besides, the IC50 in [2] was above 20 µM. Also, the fold change (FC) worked out at 1 in assay [4], 2 in assay [5] and 4 in [8].

Consider `COc1cc([C@@H]2c3cc4c(cc3[C@H](O)[C@H]3COC(=O)[C@H]23)OCO4)cc(OC)c1OC` [PODOFILOX], for which the IC50 in [1] stood at 0.3 µM; in assay [3] it was 0.02 µM; in assay [2] it was 0.2 µM.

In the case of `C/C=C(\C)C(=O)O[C@H]1[C@@H]2O[C@H]3[C@H](O[C@@H](CCC)CCCCCCCCCC(=O)O[C@@H]4[C@@H](O)[C@H](C)O[C@@H](O[C@H]5[C@H](O)[C@@H](C)O[C@@H](O[C@H]([C@H]1O)[C@H](C)O2)[C@@H]5O[C@@H]1O[C@@H](C)[C@H](O)[C@@H](O)[C@H]1OC(=O)[C@H](C)[C@@H](C)O)[C@@H]4O)O[C@H](C)[C@@H](O)[C@@H]3O`, the concentration for half-maximal inhibition (IC50) in [1], in assay [3], in [6], in assay [7], in assay [9] and in [10] was above 20 µM throughout. For the same compound, in [2], the IC50 was above 20 µM. Moreover, the fold change (FC) in assay [4] is 283; in assay [5] it was 3; in [8] it was 37.
